# Sampled rows, rich in hits. Any-hit rate of the full collection: about 3.5%.
# RGS4 pot = RGS4 potentiation or activation; HEK293 M3R/inducible RGS4, carbachol calcium flux Fluo4; hits give low values; B-score at 10 µM; 310,000 tested, 0.92% active; AID 463111;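 active means B-score of the integrated calcium signal more than 4 SD below the library mean, with starting fluorescence not abnormally high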;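 further: negative B-score means reduced calcium response which marks RGS4 activation or potentiation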
#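 Material: Inducible-RGS4 HEK293 cells carrying M3 receptor; also added: carbachol at ECmax as muscarinic agonist stimulus; incubation: compound preincubation 20 min at room temperature before agonist; signal: Fluo4-AM (2 µM) calcium-flux fluorescence, kinetic read; measure: integrated calcium ratio converted to B score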
# RGS4 block = human RGS4 inhibition; HEK293 M3R/RGS4 inducible, Fluo-4 calcium flux; hits give high values; triggered by carbachol at its EC20; AID 463165; B-score at 10 µM; 310,000 tested, 0.45% active;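 active means B-score, a plate-corrected calcium signal, over three deviations above library mean, with baseline fluorescence within five deviations of library mean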;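 further: RGS4 expression induced by doxycycline in cells with stable M3 receptor; B-score is computed from the integrated fluorescence ratio over baseline after carbachol; higher B-score means a larger calcium signal and so more RGS4 inhibition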
# Target sequence (P49798 whole entry, looked up): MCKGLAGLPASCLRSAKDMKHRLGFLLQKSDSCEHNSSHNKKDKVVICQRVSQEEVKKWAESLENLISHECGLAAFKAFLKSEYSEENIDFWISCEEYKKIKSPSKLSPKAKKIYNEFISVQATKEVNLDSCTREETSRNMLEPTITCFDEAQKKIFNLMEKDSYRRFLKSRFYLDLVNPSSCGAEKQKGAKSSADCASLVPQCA
# MrgX1 allo act = human MrgX1 positive allosteric modulation, primary screen; Q96LB2; MrgX1-HEK293, Fluo-4 calcium flux, FDSS; hits give high values; B-score at 10 µM; 310,000 tested, 0.63% active; AID 588675;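 active means plate-corrected calcium response at least 3 library SD above typical, normal starting fluorescence, not activating the receptor alone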;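 further: compound read alongside a low EC10 to EC30 dose of BAM8-22 agonist; peak minus trough fluorescence over baseline measured at the second addition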
# Target sequence (Q96LB2 whole entry, looked up): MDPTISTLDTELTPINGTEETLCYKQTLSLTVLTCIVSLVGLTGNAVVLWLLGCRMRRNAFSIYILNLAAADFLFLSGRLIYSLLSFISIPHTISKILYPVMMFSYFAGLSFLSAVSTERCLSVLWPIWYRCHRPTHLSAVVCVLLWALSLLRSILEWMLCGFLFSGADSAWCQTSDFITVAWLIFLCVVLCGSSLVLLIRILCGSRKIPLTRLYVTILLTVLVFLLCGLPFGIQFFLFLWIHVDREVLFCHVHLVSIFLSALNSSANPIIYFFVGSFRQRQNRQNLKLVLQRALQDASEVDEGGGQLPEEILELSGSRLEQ
# MrgX1 antagonist = antagonists of human MrgX1 receptor; Q96LB2; MRGX1-HEK293 calcium flux, Fluo-4, BAM8-22 antagonism; hits give low values; B-score at 10 µM; 310,000 tested, 1.3% active; AID 588676;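 active means calcium-response B-score plate-corrected more than 3 library SD below zero, starting fluorescence within 5 deviations, no agonist response on first addition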;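 further: peak minus trough fluorescence over baseline after final BAM8-22 challenge near maximal dose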
# MrgX1 ag = human MrgX1 receptor agonism, primary screen | Q96LB2 | MrgX1-HEK293 cells, Fluo-4 calcium fluorescence, agonist mode; hits give high values | 310,000 tested, 0.44% active | B-score at 10 µM;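 active means calcium response B-score plate-corrected fluorescence ratio at least 3 library SD, with starting fluorescence B-score inside 5 SD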
#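 Material: MrgX1-expressing HEK293 cells; input: 15,000 cells per well; doses: test compound given as first of three sequential additions; schedule: overnight plating before 1 h dye loading; technique: Fluo-4 NW calcium-flux fluorescence, kinetic read; evaluation: baseline-normalised fluorescence change ratio, B-scored; control set: plate-wise positive and negative controls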
# RGS4 block valid = RGS4 inhibitor validation; shares compounds with RGS4 block; calcium response, % at 10 µM; 1,700 tested, 65% active; HEK293 M3R/RGS4, carbachol calcium Fluo-4 fluorescence; carbachol added at its EC20; 0 = buffer wells, 100 = carbachol control; AID 492999;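 active means duplicate-averaged calcium response above the buffer-only control mean plus 5 SD of those controls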;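 further: integrated fluorescence ratio F max minus min over baseline F0; higher response in RGS4-induced cells means RGS4 inhibition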
# M3R Ca ctr = checks RGS4 inhibitor effects in non-induced HEK293 M3R cells; shares compounds with RGS4 block; carbachol calcium Fluo-4; submaximal (EC20) carbachol stimulus; buffer wells 0%, carbachol control wells 100%; activity (percent), % at 10 µM; 1,900 tested, 20% active; call rule not given here;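 further: RGS4 induction absent so cells express M3R without RGS4; higher means more calcium signal and flags a non-specific hit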
# RGS4 inh ctr2 = signal in non-induced cells without carbachol, RGS4 inhibitor counter-screen; shares compounds with RGS4 block; HEK293 M3R/RGS4 non-induced, Fluo-4 calcium, no carbachol; normalised: buffer wells 0%, carbachol wells 100%; calcium response (agonist-mode artifact), % at 10 µM; 1,900 tested, 22% active; AID 493001;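 active means duplicate-averaged calcium rise in uninduced cells above buffer wells' mean plus 5 SD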
# * = called active by the depositor; i = inactive; x = no result shown.
SMILES,RGS4 pot,RGS4 block,MrgX1 allo act,MrgX1 antagonist,MrgX1 ag,RGS4 block valid,M3R Ca ctr,RGS4 inh ctr2
Cc1ccc(NC(=O)CNC(=O)c2ccco2)nc1,i,i,i,i,i,x,x,x
COc1ccc(C2=NN(c3ccc(C(=O)O)cc3)C(c3ccc(OC)c(OC)c3)C2)cc1 (configuration not stated),i,9.33*,i,i,i,18.0%*,38.0%*,i
O=C(N/C(=C/c1cccc(Br)c1)c1nc(=S)[nH][nH]1)c1ccccc1,i,7.21*,i,i,i,45.0%*,i,96.5%*
CCN1C(=O)/C(=C\c2ccncc2)SC1=Nc1ccc(C)c(C)c1,i,8.16*,i,i,i,30.5%*,i,i
COc1ccc(-c2nc(=S)c3c([nH]2)Oc2ccc(C)cc2C3)cc1O,i,i,i,i,i,x,x,x
CCOC(=O)N1CCN(C(=O)CSCC(=O)Nc2nc(-c3ccccc3)cs2)CC1,i,i,i,i,i,x,x,x
C=CCOc1ccc2c(c1)C(=NO)c1cc(OCC=C)ccc1-2,i,5.58*,i,i,i,9.5%*,i,i
C/C(=N\N=C1\NC(=O)C(CC(=O)Nc2ccc(C)c(Cl)c2)S1)C(C)(C)C (configuration not stated),i,7.51*,i,i,i,70.0%*,i,i
CN(C)c1ccc(NC(=O)CSc2nnc(-c3cnccn3)n2C)cc1,i,i,i,i,i,x,x,x
O=C(Nc1ccc(Cl)cc1)Nc1cc([N+](=O)[O-])ccc1F,i,i,i,i,i,x,x,x
Cc1ccc([N+](=O)[O-])cc1NC(=O)c1c(-c2ccccc2)noc1C,i,i,i,i,i,x,x,x
CCN(CC(=O)NCc1cccs1)C(=O)c1cccc(S(=O)(=O)NCc2ccccc2)c1,i,i,i,i,i,x,x,x
COc1ccccc1C(=O)Nc1nnc(-c2ccccc2)s1,i,i,i,i,i,x,x,x
CC(C)(C)N=C1NN=C(c2ccc(S(=O)(=O)N3CCCCC3)cc2)CS1,i,i,i,i,i,x,x,x
Cc1ccc(OCCCCN2CCCC(C)C2)c([N+](=O)[O-])c1 (configuration not stated),i,i,i,i,i,x,x,x
O=C(Nc1cccnc1)c1cc(-c2ccccc2)on1,i,i,i,i,i,x,x,x
Cc1onc(-c2ccccc2Cl)c1C(=O)Nc1cccc(S(=O)(=O)NC2=NCCC2)c1,i,i,i,i,i,x,x,x
CCN(Cc1ccncc1)Cc1c(O)ccc2cc(Br)ccc12,i,4.76*,x,x,x,i,i,i
O=c1c2ccccc2nc2c3ccccc3c(NCc3ccccn3)nn12,i,13.6*,i,i,i,11.5%*,i,i
CC(=O)OCCNc1cc(Sc2nc3ccccc3[nH]2)c2nonc2c1[N+](=O)[O-],i,15.5*,i,i,i,6.5%*,i,i
Cc1ccc(Nc2cc(C(=O)NCCCN3CCOCC3)c3ccccc3n2)cc1C,i,i,i,i,i,x,x,x
COc1ccc(CN2C(=O)/C(=C/c3ccncc3)SC2=S)cc1,i,10.9*,i,i,i,25.0%*,i,22.0%*
OCc1ccc(-c2nn(Cc3ccccc3)c3ccccc23)o1,i,5.06*,i,i,i,6.0%*,i,i
CCn1c(=O)c([N+](=O)[O-])c(Cl)c2ccccc21,i,6.58*,10.2*,i,i,8.5%*,i,9.5%*
CC(=O)OCCCNc1cc(Sc2nc3ccccc3s2)c2nonc2c1[N+](=O)[O-],i,4.72*,i,i,i,i,i,113.0%*
SMILES,RGS4 pot,RGS4 block,MrgX1 allo act,MrgX1 antagonist,MrgX1 ag,RGS4 block valid,M3R Ca ctr,RGS4 inh ctr2
Cc1c(C(=O)N(C)C2CCCCC2)sc2ncnc(N3CCN(c4ccccc4F)CC3)c12,i,i,i,i,i,x,x,x
Cc1nc(SCC(=O)Nc2cc(Cl)ccc2[N+](=O)[O-])nc(C)c1C,i,i,i,i,i,x,x,x
COc1ccccc1-n1c(C)c(C(C)=O)c2cc(O)ccc21,i,i,i,i,i,x,x,x
COc1cccc(CNc2nc(-c3cccnc3)nc3ccccc23)c1,i,i,i,i,i,x,x,x
COC(=O)C1CCN(Cc2cc(=O)oc3cc(OC)ccc23)CC1,i,4.79*,i,i,i,21.0%*,i,i
C/C(=N\N=C(/N)SC1CC(=O)N(c2ccc(Br)cc2)C1=O)c1cccs1 (configuration not stated),i,10.6*,i,i,i,37.0%*,31.0%*,i
O=C1/C(=C/c2ccc(O)c([N+](=O)[O-])c2)SC(=S)N1Cc1ccccc1,i,7.76*,i,-5.71*,i,11.0%*,37.0%*,i
CC(C)(C)OC1NS(=O)(=O)OCC1NCOC(Cl)(Cl)Cl (configuration not stated),i,19.2*,i,i,i,26.0%*,39.5%*,22.5%*
CCc1cc(-c2[nH]ncc2-c2ccc([N+](=O)[O-])cc2)c(O)cc1OC,i,12.3*,25.6*,i,i,34.0%*,i,i
CCOC(=O)C1=C(COC(=O)c2ccc(Br)o2)NC(=O)NC1C (configuration not stated),i,i,i,i,i,x,x,x
Cc1ccc(CN2C(=O)CCC2C(=O)NCCN2CCN(c3cccc(Cl)c3)CC2)cc1 (configuration not stated),i,i,i,i,i,x,x,x
COc1cc(/C=C/c2[nH]c(=O)[nH]c(=O)c2[N+](=O)[O-])cc(OC)c1O,i,i,i,i,i,x,x,x
COc1cc(C(=O)NCC(C)(C)CNC(=O)c2cc(OC)c(OC)c(OC)c2)cc(OC)c1OC,i,i,i,i,i,x,x,x
Cc1ccc(C(C2=C(O)CC(C)(C)CC2=O)C2C(=O)CC(C)(C)CC2=O)o1 (configuration not stated),i,9.3*,i,i,i,16.0%*,i,i

# Screening results (PubChem)
